Test results reported in PMC10586019 (ACS Omega, 2023).
Values after ≈ are worked out from the molar mass of the structure shown. Values joined by “and” are separate entries in the source; they are usually repeats but may differ in a detail not shown here. Equal values may be shown once. Where a SMILES comes first, the peptide text is derived from it. Where no end group is shown, it is not given here. [ ]: non-standard residue; d: D form. Orn = NCCC[C@H](N)C(=O)O; Ahx = NCCCCCC(=O)O

How the values were obtained:
Galleria mellonella [1] = conditions: at 33 mg/kg; cited from earlier work
[2] = MTT cytotoxicity, HEK-293 control cells; format: cell-based; conditions: Caco-2
In short: (§1)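 Cells are grown in RPMI-1640 with 10% FBS, seeded at 1 × 10^4 per well, and synchronized for 24 h. Medium is replaced with peptide (0–200 μg/mL) in the same medium for 2 h at 37 °C. MTT (5 mg/mL solution) is added for 4 h at 37 °C, and formazan is dissolved in DMSO for 30 min at 37 °C. Absorbance is read at 570 nm.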

HEK-293 = assay: MTT cytotoxicity, HEK-293 control cells; format: cell-based; conditions: for CC50 HEK-293: MTT, peptide 0-200 μg/mL, 2 h, 37 °C, n = 3; for Selectivity Index HEK-293/HT-29: SI = CC50/IC50
In short: as §1

human fibroblasts = assay: MTT cytotoxicity, fibroblasts control cells; format: cell-based; conditions: for CC50 fibroblasts: MTT, peptide 0-200 μg/mL, 2 h, 37 °C, n = 3; for Selectivity Index fibroblasts/HT-29: SI = CC50/IC50
Hemolytic activity = format: cell-based, human; conditions: Caco-2
In short: (§2)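 Erythrocytes from healthy O+ donors (EDTA blood) are spun at 500 rpm and washed 3× in 0.9% saline. Peptide (final 200 to 6.2 μg mL−1) is mixed 1:1 with 2% hematocrit suspension for 2 h at 37 °C, then spun 2500 rpm for 5 min. Supernatant A450 is read. Positive controls are distilled water and Tween 20; the negative is 0.9% saline. The readout is the concentration causing 10% hemolysis.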

erythrocytes = assay: Hemolytic activity; format: cell-based, human; conditions: SI = hemolysis10%/IC50
In short: as §2

Du-145 = assay: MTT viability test, Du-145 prostate cancer cells; format: cell-based; conditions: for IC50 Du-145: peptide 0-200 μg/mL during 2 h, mean ± SE n = 3; for IC50: read-out: IC50 Du-145, peptide 0-200 μg/mL during 2 h, mean ± SE n = 3
In short: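 Du-145 cells are seeded at 1 × 10^4 per well and synchronized for 24 h. They are exposed to peptide (0–200 μg/mL) in medium for 2 h at 37 °C. MTT (5 mg/mL solution) is added for 4 h at 37 °C, DMSO solubilization runs 30 min at 37 °C, and A570 is read. Data are mean ± SE, n = 3.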

Vero cells = assay: MTT cytotoxicity, Vero control cells; format: cell-based; conditions: for CC50 Vero: MTT, peptide 0-200 μg/mL, 2 h, 37 °C, n = 3; for Selectivity Index Vero/HT-29: SI = CC50/IC50
In short: as §1

[3] = MTT cytotoxicity, Vero control cells; format: cell-based; conditions: Caco-2
In short: as §1

Caco-2 = assay: MTT viability test, Caco-2 colon cancer cells; format: cell-based; conditions: Caco-2, MTT
[4] = MTT cytotoxicity, fibroblasts control cells; format: cell-based, human; conditions: Caco-2
Galleria mellonella [5] = assay: Galleria mellonella toxicity test; format: in vivo; conditions: 20-100 mg/Kg, 10 days, Kaplan-Meyer, n = 2

Molecule | mortality in Galleria (previous study) (Galleria mellonella [1]) | selectivity ratio [2] | CC50 HEK-293 (HEK-293) | Selectivity Index HEK-293/HT-29 (HEK-293) | CC50 fibroblasts (human fibroblasts) | selectivity ratio (Hemolytic activity) | Selectivity Index erythrocytes/HT-29 (erythrocytes) | IC50 Du-145 (Du-145) | IC50 (Du-145) | CC50 Vero (Vero cells) | selectivity ratio [3] | decrease of IC50 in Caco-2 cells compared to the parent peptide RWQWRWQWR (Caco-2) | Selectivity Index fibroblasts/HT-29 (human fibroblasts) | Selectivity Index Vero/HT-29 (Vero cells) | fold increase in potency against Caco-2 versus parent peptide (Caco-2) | selectivity ratio [4] | toxicity (Galleria mellonella [5])
N.N.[Cl][Pt][Cl] [cisplatin] | 60% | – | – | – | – | – | – | – | – | – | – | – | – | – | – | – | –
RWQWRWQWR-NH2 [[Pal]] | – | 0.8 | 68 μM and 101 μg/mL | 0.7 | > 134 μM and > 200 μg/mL | 1.6 | 1.3 | 60 µg/mL | 40 µM | 21 μM and 31 μg/mL | 0.2 | – | – | – | – | – | –
N=C(N)NCCC[C@H](NC(=O)[C@H](Cc1c[nH]c2ccccc12)NC(=O)[C@H](CCC(N)=O)NC(=O)[C@H](Cc1c[nH]c2ccccc12)NC(=O)[C@H](CCCNC(=N)N)NC(=O)[C@H](Cc1c[nH]c2ccccc12)NC(=O)[C@H](CCC(N)=O)NC(=O)[C@H](Cc1c[nH]c2ccccc12)NC(=O)[C@H](CCCNC(=N)N)NC(=O)CCCCCN)C(N)=O [Ahx-[Pal]] (H-[Ahx]RWQWRWQWR-NH2) | – | 2.2 | 86 μM and 132 μg/mL | 0.7 | 98 μM and 157 μg/mL | > 3.1 | >1.1 | – | – | 40 μM and 64 μg/mL | 1 | approx. 50% | 0.8 | 0.3 | – | – | –
N=C(N)NCCC[C@H](NC(=O)[C@H](Cc1c[nH]c2ccccc12)NC(=O)[C@H](CCC(N)=O)NC(=O)[C@H](Cc1c[nH]c2ccccc12)NC(=O)[C@@H](N)CCCNC(=N)N)C(=O)N[C@@H](Cc1c[nH]c2ccccc12)C(=O)N[C@@H](CCC(N)=O)C(=O)N[C@@H](Cc1c[nH]c2ccccc12)C(=O)N[C@@H](CCCN)C(N)=O [^9[Orn] [Pal]] (H-RWQWRWQW[Orn]-NH2) | – | 1.3 | 51 μM and 74 μg/mL | 0.5 | 55 μM and 79 μg/mL | > 3.4 | >1.3 | 89 µg/mL (≈ 61.6 µM) | 62 µM | 46 μM and 67 μg/mL | 1.2 | approx. 50% | 0.5 | 0.4 | 2 fold | 1.4 | did not show any significant toxicity
